{
  "source": "paper PMC2803432",
  "about": "(Current Chemical Genomics, 2008)",
  "key": {"14-3-3 proteins": {"tested_on": "14-3-3 proteins", "conditions": "cited from earlier work"}, "14-3-3γ [1]": {"target": "T1, 14-3-3γ (Homo sapiens, UniProt P61981)", "T1 sequence (P61981 1-247)": "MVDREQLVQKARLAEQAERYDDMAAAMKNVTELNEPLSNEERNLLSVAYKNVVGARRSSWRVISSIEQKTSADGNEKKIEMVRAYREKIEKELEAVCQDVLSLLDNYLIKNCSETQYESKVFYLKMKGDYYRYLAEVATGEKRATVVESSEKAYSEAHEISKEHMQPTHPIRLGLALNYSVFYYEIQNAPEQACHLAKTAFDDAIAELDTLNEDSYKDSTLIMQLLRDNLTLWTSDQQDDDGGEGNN", "test": "AlphaScreen direct binding of biotin-pS259-Raf-1 to GST-14-3-3γ", "conditions": "increasing GST-14-3-3γ and biotin-pS259-Raf-1 with both beads", "in_short": "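Biotinylated pS259-Raf-1 peptide (LSQRSTpSTPNVHM) was titrated with purified GST-14-3-3γ; Z' runs used 100 nM peptide. Anti-GST acceptor beads were added and incubated 30 min, then streptavidin donor beads for 1.5 h. Luminescence was read under dim light. Background wells held one binding component.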"}, "14-3-3γ [2]": {"target": "T1, 14-3-3γ", "test": "AlphaScreen direct binding of GST-R18 to biotin-14-3-3γ", "conditions": "GST-R18 5 nM to 500 nM; biotin-14-3-3γ 5 nM or 10 nM", "in_short": "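His-14-3-3γ expressed in E. coli BL21(DE3), Ni2+-column purified, desalted, then biotinylated with sulfo-NHS-LC-biotin. GST-R18 expressed in E. coli. Anti-GST acceptor beads added, then streptavidin donor beads 30 min later. Read after 1.5 h at room temperature under dim light. Background wells held one component. Triplicate, mean ± SD.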"}, "GST-14-3-3γ [3]": {"target": "GST-14-3-3γ (UniProt P61981)", "test": "AlphaScreen or HTRF"}, "biotinylated His-14-3-3γ [4]": {"target": "biotinylated His-14-3-3γ (UniProt P61981)", "test": "AlphaScreen or HTRF"}, "GST-14-3-3γ [5]": {"target": "T2, GST-14-3-3γ (UniProt P61981 1-247)", "T2 sequence (looked up)": "T1 sequence (P61981 1-247)", "test": "AlphaScreen or HTRF"}, "biotinylated His-14-3-3γ [6]": {"target": "T3, biotinylated His-14-3-3γ (UniProt P61981 1-247, biotin (EZ-Link sulfo-NHS-LC-biotin; sites not stated))", "T3 sequence (looked up)": "T1 sequence (P61981 1-247)", "test": "AlphaScreen or HTRF"}},
  "note": "Residues, ends and D or L forms follow the SMILES beside them. No end group written: not given here.",
  "data": [
    {"molecule": "CSCC[C@H](NC(=O)[C@H](CC(N)=O)NC(=O)[C@H](C)NC(=O)[C@H](CCC(=O)O)NC(=O)[C@H](CC(C)C)NC(=O)[C@H](CC(=O)O)NC(=O)[C@H](CC(C)C)NC(=O)[C@H](Cc1c[nH]c2ccccc12)NC(=O)[C@H](CO)NC(=O)[C@H](CC(C)C)NC(=O)[C@H](CC(=O)O)NC(=O)[C@H](CCCNC(=N)N)NC(=O)[C@@H]1CCCN1C(=O)[C@@H](NC(=O)[C@H](CS)NC(=O)[C@H](Cc1c[nH]cn1)NC(=O)[C@@H]1CCCN1)C(C)C)C(=O)N[C@@H](CS)C(=O)N[C@@H](CC(C)C)C(=O)N1CCC[C@H]1C(=O)O", "note": "[R18] (H-PHCVPRDLSWLDLEANMCLP-OH; N-terminus and C-terminus assumed)", "values": [
      {"measurement": "effect of GST fusion on efficacy of R18 for 14-3-3 binding", "setting": "14-3-3 proteins; GST fusion of R18, ref [10]", "result": "no detectable effect on the efficacy of R18 for 14-3-3 binding"},
      {"measurement": "competition with natural proteins for binding of 14-3-3 (in words)", "setting": "14-3-3 proteins; ref [17]", "result": "can effectively compete with other natural proteins for the binding of 14-3-3 proteins"},
      {"measurement": "affinity for 14-3-3 proteins (in words)", "setting": "14-3-3 proteins; unphosphorylated peptide from phage display, ref [10]", "result": "exhibits a high affinity for 14-3-3 proteins"}
    ]},
    {"molecule": "Biotin-LSQRSTpSTPNVHM [biotin-pS259-Raf-1]", "values": [
      {"measurement": "Alpha signal with increasing concentration (in words)", "setting": "14-3-3γ [1]", "result": "dose-dependent increase in Alpha signal"}
    ]},
    {"molecule": "GST-R18: GST-tagged R18 protein-peptide fusion, purified from bacterial cells (PHCVPRDLSWLDLEANMCLP; cysteine pairing not given here; also: GST tag fused, end not given here)", "values": [
      {"measurement": "Alpha signal with increasing concentration (in words)", "setting": "14-3-3γ [2]", "result": "induced the robust production of Alpha signal in a dose-dependent manner"}
    ]},
    {"molecule": "pS967-ASK1 peptide", "values": [
      {"measurement": "IC50", "setting": "GST-14-3-3γ [3]", "result": 535, "unit": "nM"},
      {"measurement": "IC50", "setting": "biotinylated His-14-3-3γ [4]", "result": 549, "unit": "nM"}
    ]},
    {"molecule": "PHCVPRDLSWLDLEANMCLP", "note": "[untagged R18 peptide]", "values": [
      {"measurement": "IC50", "setting": "GST-14-3-3γ [5]", "result": "35.7 ± 1.1", "unit": "nM"},
      {"measurement": "IC50", "setting": "biotinylated His-14-3-3γ [6]", "result": "28 ± 1.1", "unit": "nM"}
    ]}
  ]
}
